Assay results from different studies.
CDK5: Cyclin-dependent kinase 5 (CDK5, Homo sapiens, UniProt Q00535)
CDK5 with p25: Cyclin-dependent kinase 5, with p25 (CDK5, Homo sapiens, UniProt Q00535)

| Compound | target | observed | action | technique | concentration | endpoint | value |
| --- | --- | --- | --- | --- | --- | --- | --- |
| Nc1ncnc2occ(-c3ccc(NC(=O)Nc4cc(C(F)(F)F)ccc4F)cc3)c12 | CDK5 | cell-free assay | inhibitor |  | 20 µM | remaining signal | 0.55% |
| Cc1c(NC(=O)c2cc(C(N)=O)nc3cc(F)ccc23)c(C(F)(F)F)nn1Cc1ccc(C#N)cc1 | CDK5 | cell-free assay |  | competition with immobilised ligand | 1 µM | remaining binding | 100% |
| CC[C@H](C)[C@H](NC(=O)[C@H](CCC(N)=O)NC(=O)[C@H](CC(C)C)NC(=O)[C@H](CCSC)NC(=O)[C@H](CCCCN)NC(=O)[C@H](CO)NC(=O)[C@H](CO)NC(=O)[C@H](CCSC)NC(=O)[C@H](CC(C)C)NC(=O)[C@H](CC(N)=O)NC(=O)[C@@H](NC(=O)[C@@H](NC(=O)[C@H](CO)NC(=O)[C@H](CC(C)C)NC(=O)[C@H](CS)NC(=O)[C@H](CCCNC(=N)N)NC(=O)[C@H](CC(=O)O)NC(=O)[C@H](Cc1c[nH]c2ccccc12)NC(=O)[C@H](Cc1ccccc1)NC(=O)[C@H](C)NC(=O)[C@H](CCC(=O)O)NC(=O)[C@@H](N)CCCCN)C(C)C)[C@@H](C)CC)C(=O)N[C@@H](CC(N)=O)C(=O)N[C@@H](C)C(=O)O | CDK5 with p25 | enzyme activity | inhibitor | radiometric | 1 µM | inhibition | 0% |
| O=C1NC(=O)c2cc(Nc3ccc(F)cc3)c(Nc3ccc(F)cc3)cc21 | CDK5 with p25 | cell-free assay |  |  | 0.5 µM | remaining signal | 85.9% |
| N[C@H]1CCN(c2nccc(-c3cnn4ncccc34)n2)C1 | CDK5 | binding |  |  | 1 µM | remaining binding | 100% |
| O=C1NC(c2ccccn2)Sc2ccccc21 (stereo not shown) | CDK5 | cell-free assay |  | competition with immobilised ligand | 1 µM | remaining binding | 86% |
| N#CCCc1ccc2c(c1)-c1[nH]c3ccc([N+](=O)[O-])cc3c1CC(=O)N2 | CDK5 with p25 | cell-free assay |  |  | 0.5 µM | remaining signal | 5.79% |
| CO[C@@H](C)c1c(Nc2ccc([C@@H](N(C)C(=O)C3CCS(=O)(=O)CC3)C(F)(F)F)cc2)cnc2cc(Cl)nn12 | CDK5 | cell-free assay |  | competition with immobilised ligand | 1 µM | remaining binding | 99% |
| Nc1nc(Nc2ccc(S(N)(=O)=O)cc2)nn1C(=O)c1c(F)cccc1F | CDK5 with p25 | cell-free assay |  |  | 0.5 µM | remaining signal | 2.54% |
| Cc1ccc(C(=O)NCc2ccsc2)cc1C#Cc1cn(C(C)C)c2ncnc(N)c12 | Cyclin-dependent kinase 5, with p35 (CDK5, Homo sapiens, UniProt Q00535) | enzyme activity | inhibitor |  | 1 µM | activity vs control | 96% |
